In the EternaBench riboswitch data:

System: MS2 coat protein
Assay: apparent Kd, MS2 coat protein; higher = weaker binding; RNA-MaP array; FMN 200 µM where present
How it was run: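 Two titrations, one without ligand and one with constant ligand, were run with SNAP-549-labelled MS2 coat protein from 0.7 or 1.5 nM, doubling to 3 µM. The targets were designs transcribed by stalled E. coli RNA polymerase on Illumina sequencing-chip clusters, in 100 mM Tris-HCl pH 7.5, 80 mM KCl, 4 mM MgCl2, BSA, DTT, yeast tRNA and Tween-20. The apparent Kd is the median of filtered per-cluster binding-curve fits, with green signal normalised to red-channel RNA signal and control-cluster median Fmax.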

[1] = designed as: OFF switch for flavin mononucleotide, no ligand
[2] = ligand present: flavin mononucleotide, designed as: OFF switch for flavin mononucleotide
[3] = designed as: ON switch for flavin mononucleotide, no ligand
[4] = ligand present: flavin mononucleotide, designed as: ON switch for flavin mononucleotide

| Sequence | apparent Kd [1] [nM] | apparent Kd [2] [nM] | apparent Kd [3] [nM] | apparent Kd [4] [nM] |
| --- | --- | --- | --- | --- |
| AGGCGAGUAGGAUAUGCGUAUUUACGGGAAAGCUGGAUGAUACAUGAGGAUCACCCAUGUAGAAGGGCUCUGAA | 19.2 | 15.3 | – | – |
| AGGUAGUCAGGAUAUUAUUUUUAGCGGGAUAACGCUGAGGGUGAGAAGGGACAUGAGGAUCACCCAUGUUUUGA | 258 | 191 | – | – |
| AGGUCGAGUGUGAGGAUAUUGACCGGACGACCCAUCGAGAAGGCACAUGAGGAUCACCCAUGUGAUUCAGCUCA | 15 | 17.1 | – | – |
| AGGUGAAAUGUAGGAUAUGGAAAUAAAUUUUAACCAGAAGGACAUGAGGAUCACCCAUGUGAUAGAGAGUUAUUUAUAACUCCA | 13.9 | 95.9 | – | – |
| AGGUGACAUGAGGAUCACCCAUGUCAGGAUAUAUACACUGCCGGCGUGACGCCGGCAGAUAGAAGGGACAAAAU | 15.9 | 18.4 | – | – |
| AGGUGGUGUGGAAAGGAUAUACGGUUGAGGACAUGAGGAUCACCCAUGUGGUAGAGGACGUGAGUGUAGAAGGUUCGGGAUUGGU | – | – | 74.9 | 52.1 |
| AGUACAUCAGGAUAUACAUGAAAGAUCAUCAUGACCUUUCUACAUGAGGAUCACCCAUGUAGAAGGGAUGUACA | 20.2 | 38 | – | – |
| AGUACUACAGGAUAUACGAGGGAGGUCCACGUGACCCUUUUACAUGAGGAUCACCCAUGUAGAAGGGUAGUACA | 23.3 | 26.8 | – | – |
| AGUACUCAAAGAGUACGCGUAAGCACAUGAGGAUCACCCAUGUAGGAUAUGCUACUCAAAGAGUAGUAGAAGGACAUAUACCUC | 5.2 | 6.34 | – | – |
| AGUAGAUCAGGAUAUACGUGAAAGGUCAAAGUGUCACUACUACAUGAGGAUCACCCAUGUAGAAGGGAUCUACA | 16.4 | 29.3 | – | – |
| AGUAUACAUGAGGAUCACCCAUGUCAGUAACUGACAGGAUAUGCGUUGCAUCACUGUAAUGCAGAAGGGUCUUGUA | – | – | 507 | 115 |
| AGUAUGUACGCAGGAUAUACAUGAGGAUCACCCAUGUGGAACAGUGUAGUACUAGUUGAUCCUCAGUAGAAGGGCGGCCGAAUA | 49.3 | 62.6 | – | – |
| AGUCAUACAGGAUAUACAUGAGGAUCACCCAUGUAAAUCCUACAUGGGUGAUCCUCAUGUAGAAGGGUAUGACA | 11.7 | 10.4 | – | – |
| AGUCCACAUGAGGAUCACCCAUGUGAGGAUAUCGAUGUCCCAGGGCGGGUGCGGGACUCGAGAAGGCACUAGGU | 34.5 | 110 | – | – |
| AGUCCGGAACAGAAGGACAUGAGGAUCACCCAUGUAGGAUAUGUUGUGCGGCGUUAGGGAGGUGCCUGCGUGUGGGCGGAUCUC | – | – | 14.1 | 6.56 |
| AGUCGGAGCAGAGGAUAUACAUGAGGAUCACCCAUGUAAAUGGAAGAAGCCUGGAAACAGGCAAUGUAGAAGGCUGCUCCGACA | 132 | 708 | – | – |
| AGUCGGAGCAGAGGAUAUACAUGAGGAUCACCCAUGUAAUUAAGUGAAGCCUGGAAACAGGCAAUGUAGAAGGCUGCUCCGACA | 9.44 | 51.7 | – | – |
| AGUCGGAGCAGAGGAUAUAUACAUGAGGAUCACCCAUGUAAAUGAAUGAGCUGGAAACAGCAAGUAUAGAAGGCUGCUCCGACA | 15.2 | 16 | – | – |
| AGUCGGAGCAGAGGAUAUAUACAUGAGGAUCACCCAUGUGACUGACUACGCUGGAAACAGCAUGUAUAGAAGGCUGCUCCGACA | 448 | 882 | – | – |

| Sequence | apparent Kd [1] [nM] | apparent Kd [2] [nM] | apparent Kd [3] [nM] | apparent Kd [4] [nM] |
| --- | --- | --- | --- | --- |
| AGUCGGAGCAGAGGAUAUUACAUGAGGAUCACCCAUGUAGGUACCAAUAGCUGGAAACAGCAAUGUAAGAAGGCUGCUCCGACA | 259 | 281 | – | – |
| AGUCGGCGAGGAUAUACAUGAGGAUCACCCAUGUGAGAGAAUAAAGUGAGUUAGACAAGUAGAAGGCGCUGACA | 47.4 | 415 | – | – |
| AGUCUGAGAGGAUAUACAUGAAAAAAAAAAGUUAGAUCCCUACAUGAGGAUCACCCAUGUAGAAGGCUCUGACA | 19.2 | 16.7 | – | – |
| AGUGACGACGAGGAUAUUCCGGUAGCCUACUAAGAAGAAGGUGUCACAUGAGGAUCACCCAUGUUUAGUUUCGC | 141 | 68.7 | – | – |
| AGUGCGUAUGUGAGGAUAUGCUGGUCCUUGGAUCAGCAGAAGGCACAUGAGGAUCACCCAUGUGGUGUCGUACU | 253 | 27.2 | – | – |
| AGUGGUGGAGGAUAUACAUGAGGAUCACCCAUGUAAAUCACACAUGUGGUCAAAGCAUGUAGAAGGCCACUACA | 99.6 | 109 | – | – |
| AGUGUCAUCGAGAAGGCCUCAACAUGAGGAUCACCCAUGUUGCAAAAUGGGAGGAUAUCGCGCAAAAAGCUACGUUUCGUAGCA | – | – | 43.1 | 6.96 |
| AGUGUCGGCACAGGAUAUGAGAUGCCGGCAGACAUGAGGAUCACCCAUGUAAGCGAACCGGGCAGUCAGAAGGGUGAUCGACGA | – | – | 161 | 29.7 |
| AGUGUCGGCACAGGAUAUGAGAUGCCGGCAGACAUGAGGAUCACCCAUGUAAGCGACCCAGGCAGUCAGAAGGGUGAUCGACAA | – | – | 156 | 44.4 |
| AGUGUGUGGCAGGAUAUGCGAUUUGUAGGUGUUGCAGAAGGGUCUACAUGAGGAUCACCCAUGUGUGCGGUUGA | 283 | 570 | – | – |
| AGUGUGUGGCAGGAUAUUCCGGUCGUGGGUCGGGAAGAAGGGUCUACAUGAGGAUCACCCAUGUGAGCGGUUGA | 210 | 241 | – | – |
| AGUGUUGGAGGAUAUACAUGAGGAUCACCCAUGUACAUCACACAGUAUAUCAAACCAUGUAGAAGGCCAAUACA | 18.2 | 36.4 | – | – |
| AGUUAAUAUCGAGGAUAUCCUCAUAAACAUGAGGAUCACCCAUGUUAACAUGGAGAAGGCGAUAUUAACAGCAUGUUACAUGCA | – | – | 268 | 20.2 |
| AGUUAAUAUCGAGGAUAUCCUCAUCUACAUGAGGAUCACCCAUGUAAGCAUGGAGAAGGCGAUAUUAACAGCAUGUUACAUGCA | – | – | 112 | 10.5 |
| AGUUAAUAUCGAGGAUAUCCUCUGAAACAUGAGGAUCACCCAUGUAGAAUGGGAGAAGGCGAUAUUAACAGCAUGUUACAUGCA | – | – | 111 | 48.6 |
| AGUUAAUAUCGAGGAUAUGUCUAGACACAUGAGGAUCACCCAUGUAUGUGUAUAGAAGGCGAAAAUAACAGCAUGUUACAUGCA | – | – | 37.4 | 19.9 |
| AGUUAAUAUCGAGGAUAUGUCUAGACACAUGAGGAUCACCCAUGUAUGUGUAUAGAAGGCGAUAUUAACAGCAUGUUACAUGCU | – | – | 42.9 | 16.4 |
| AGUUAGAUAGCGAUAUGAUCGAGAGAUCAUGUCGCUAAGUUUAGAAGGACAUGAGGAUCACCCAUGUAGGAUAUGGGAGUAGAA | – | – | 149 | 53.9 |
| AGUUGGCGAGGAUAUACAUGAGGAUCACCCAUGUGAAAUCGAGAAAAAAUAGGGAAAAGUAGAAGGCGCAGACA | 10.3 | 12.1 | – | – |

| Sequence | apparent Kd [1] [nM] | apparent Kd [2] [nM] | apparent Kd [3] [nM] | apparent Kd [4] [nM] |
| --- | --- | --- | --- | --- |
| AGUUGGCGAGGAUAUACAUGAGGAUCACCCAUGUGGUCCUGCGAUGGUGUCGCCCUUUGUAGAAGGCGCGGGUC | 35 | 28.1 | – | – |
| AUAAACAUGAGGAUCACCCAUGUGAGAAGGCGCAUUACUAUAUUUAUACACUUUAAUACUAACAGCGAGGAUAUCACCUCAUAA | 15.8 | 24.7 | – | – |
| AUAAAGCGAGGAUAUCGCGCGGAGUACAUGAGGAUCACCCAUGUGGUCCGCAGUCCUGCGCGAGAAGGCGCAUUCC | 138 | 54.2 | – | – |
| AUAAAUCAUGUAGGAUAUGCGUGGCGAAGCUAUGCAGAAGGACAUGAGGAUCACCCAUGUCUUUCCGUCUGCGUACAGACGGAA | 33.4 | 311 | – | – |
| AUAAUGAGAGGAUAUACAUGAGGAUCACCCAUGUUAUUAUCACGGCGAGCUCCAUUACGUAGAAGGCUCAUUUA | 16.5 | 44.7 | – | – |
| AUAAUGAGAGGAUAUACAUGAGGAUCACCCAUGUUAUUAUCACGUCGUGCUCCAUUACGUAGAAGGCUCAUUUA | 22 | 84.1 | – | – |
| AUAAUUAUAUAUUUCCCAAGAAUCAGAAGGCGUUACAUGAGGAUCACCCAUGUUUUGUAUAGUAACGAGGAUAUGAUAUGGAAA | 16.3 | 14.5 | – | – |
| AUAAUUUUAUAUAUCAUUUUAAUCAGAAGGCAUAACAUGAGGAUCACCCAUGUAAAUUAAUGUUAUGAGGAUAUGAUUUGGUUA | 26.1 | 147 | – | – |
| AUACAUGAGGAUCACCCAUGUAAUUAAUUAACUUGUAAGAUCAAGGAUAUCAGCUCGAAUAGAGCUGAGAAGGUGAUCACAUGU | – | – | 179 | 220 |
| AUACCACGAGGAUAUCGUCUAUUCCACAUGAGGAUCACCCAUGUUAUCCAUGUUUCGUUUCGAGAAGGCGUGUUUU | 59.3 | 41.5 | – | – |
| AUAGAAGACUAGAAGGACCUAGCUGUAUACCGUCGAGGUAUAUAGCUAGGUAGGAUAUGGGACAUGAGGAUCACCCAUGUCUUG | – | – | 8.58 | 7.58 |
| AUAGGGUGAGGAUAUCCAUCUGGAUCAGACUAGAUCCUGAUGGAGAAGGCACAUGAGGAUCACCCAUGUGAGUU | 125 | 151 | – | – |
| AUAGUCGGGAGAUAAACUCGUGCGGUAGAAGGGUGAUACUGGACAUGAGGAUCACCCAUGUGCACACAGGAUAUGCCCGCGAGC | – | – | 83.6 | 24.3 |
| AUAUAUAUAUCAGGAUAUGGACAGGCCUGUUCGUAUUGAGACAGUAACAUGAGGAUCACCCAUGUCCAGAAGGGAUAUAUAUAU | 93.2 | 55.1 | – | – |
| AUAUAUAUUAGAGGAUAUGUGUUCAUGUUACAUGAGGAUCACCCAUGUUUAGGUUGAUUGAUCUUACAGAAGGCUAUACAAUGA | 97.2 | 78.5 | – | – |
| AUAUAUAUUUAGAAGGACAUGAGGAUCACCCAUGUCGCUGGGCCCGGGAAACCGGGCCCGGCCAUGUAGGAUAUAGAUAUAUAU | 6.72 | 9.5 | – | – |
| AUAUCUUUAUCAGGAUAUGGACAGGCCUGUCCGUAUUGAGACAGUAACAUGAGGAUCACCCAUGUCCAGAAGGGAUCGAUGUAU | 56.5 | 45.8 | – | – |
| AUAUGAUAGAUAGGAUAUACAGAUAAAUAAUAAGUAGAAGGAUCAAAUGGAAAUUAUACAUGAGGAUCACCCAUGUUUUUGAAU | – | – | 29 | 22.4 |
